Experiment [1] concerns the target Nucleic Acid. The experiment in a line: Displacement of ethidium bromide from HIV TAR RNA by fluorescent intercalator displacement assay. It is filed as nucleic-acid assay, Human immunodeficiency virus. A digest of the protocol:
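TAR RNA prebound with ethidium bromide, then titrated successively with ligand to displace the intercalator. The resulting binding isotherm was analysed for DC50, the ligand concentration displacing 50% of bound dye.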

Experiment [2] concerns Nucleic Acid. The experiment in a line: Thermal stabilization of HIV TAR RNA assessed as change in melting temperature at 1:1 ligand to RNA ratio by UV-vis spectrophotometric analysis. To be noted: Human immunodeficiency virus. Type of experiment: nucleic-acid assay.
The target in experiment [3] is Nucleic Acid. The experiment in a line: Displacement of fluorescein and rhodamine-labeled TAT peptide from HIV TAR RNA by FRET assay. It is filed as nucleic-acid assay, Human immunodeficiency virus. A digest of the protocol:
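Tat peptide carrying fluorescein/rhodamine FRET pair mixed 1:1 with TAR RNA (100 nM each) in 50 mM Tris, 20 mM KCl, pH 7.4. Complex titrated with ligand until fluorescence stopped changing; displacement read as loss of fluorescein emission. Isotherm fitted to a dose-response curve to give IC50, the level displacing 50% of bound peptide.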

Experiment [4] in a line: Displacement of fluorescein-labeled REV peptide from HIV RRE RNA after 1 hr by fluorescence polarization assay. Also noted: species or system Human immunodeficiency virus. In general terms: In fluorescence polarisation assays a small probe gives low polarisation when free and higher when bound to something large.
Experiment [5] deals with Nucleic Acid. The experiment in a line: Binding affinity to HIV TAR RNA at 1.6 equiv after 5 mins by circular dichroism analysis. It is filed as nucleic-acid assay. Conditions: Human immunodeficiency virus. A digest of the protocol: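 TAR RNA titrated serially with ligand in small increments; after each addition the complex was stirred and equilibrated 5 min before recording the CD spectrum (average of three scans). Buffer 10 mM sodium cacodylate, 0.5 mM EDTA, 100 mM KCl, pH 6.8, at 20 °C.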

Activity calls are given as the source filed them. No cut-off for these calls is given here.

In the case of `CN1CCN(c2ccc3nc(-c4ccc(OCc5cn(CCCCCCCCCCn6cc(CCCCc7cn(C[C@H]8O[C@@H](O[C@@H]9[C@@H](O)[C@H](N)C[C@H](N)[C@H]9O[C@H]9O[C@H](CN)[C@@H](O)[C@H](O)[C@H]9N)[C@H](O)[C@@H]8O[C@H]8O[C@@H](CN)[C@@H](O)[C@H](O)[C@H]8N)nn7)nn6)nn5)cc4)[nH]c3c2)CC1`, the DC50 on Nucleic Acid [1] was determined as 0.18 µM. In addition, the ΔTm in the experiment with Nucleic Acid [2] was determined as 4 °C. The same compound had an IC50 on Nucleic Acid [3] of 1.38 µM.

Turning to `CN1CCN(c2ccc3nc(-c4ccc(OCCn5cc(CCc6cn(C[C@H]7O[C@@H](O[C@@H]8[C@@H](O)[C@H](N)C[C@H](N)[C@H]8O[C@H]8O[C@H](CN)[C@@H](O)[C@H](O)[C@H]8N)[C@H](O)[C@@H]7O[C@H]7O[C@@H](CN)[C@@H](O)[C@H](O)[C@H]7N)nn6)nn5)cc4)[nH]c3c2)CC1`, the DC50 on Nucleic Acid [1] is 0.083 µM. Further, the ΔTm with Nucleic Acid [2] turned out to be 3.4 °C. The IC50 on Nucleic Acid [3] was determined as 0.337 µM.

On to `CN1CCN(c2ccc3nc(-c4ccc(OCc5cn(CCCCCn6cc(CCCCc7cn(C[C@H]8O[C@@H](O[C@@H]9[C@@H](O)[C@H](N)C[C@H](N)[C@H]9O[C@H]9O[C@H](CN)[C@@H](O)[C@H](O)[C@H]9N)[C@H](O)[C@@H]8O[C@H]8O[C@@H](CN)[C@@H](O)[C@H](O)[C@H]8N)nn7)nn6)nn5)cc4)[nH]c3c2)CC1`, for which the DC50 on Nucleic Acid [1] was 0.15 µM. For the same compound, in the experiment with Nucleic Acid [2], the ΔTm was 2.1 °C. The IC50 at Nucleic Acid [3] is 0.851 µM.

With `CN1CCN(c2ccc3nc(-c4ccc(OCCn5cc(CCCc6cn(C[C@H]7O[C@@H](O[C@@H]8[C@@H](O)[C@H](N)C[C@H](N)[C@H]8O[C@H]8O[C@H](CN)[C@@H](O)[C@H](O)[C@H]8N)[C@H](O)[C@@H]7O[C@H]7O[C@@H](CN)[C@@H](O)[C@H](O)[C@H]7N)nn6)nn5)cc4)[nH]c3c2)CC1`, the DC50 at Nucleic Acid [1] came out at 0.14 µM. Further, the ΔTm with Nucleic Acid [2] turned out to be 4.1 °C. The IC50 on Nucleic Acid [3] came to 0.507 µM.

For the compound `C#CCOc1ccc(-c2nc3ccc(N4CCN(C)CC4)cc3[nH]2)cc1`, the ΔTm with Nucleic Acid [2] worked out at 1 °C.

In the case of `CN1CCN(c2ccc3nc(-c4ccc(OCc5cn(CCCCCCn6cc(CCCCc7cn(C[C@H]8O[C@@H](O[C@@H]9[C@@H](O)[C@H](N)C[C@H](N)[C@H]9O[C@H]9O[C@H](CN)[C@@H](O)[C@H](O)[C@H]9N)[C@H](O)[C@@H]8O[C@H]8O[C@@H](CN)[C@@H](O)[C@H](O)[C@H]8N)nn7)nn6)nn5)cc4)[nH]c3c2)CC1`, at Nucleic Acid [1], the DC50 amounted to 0.2 µM. In addition, the ΔTm in the experiment with Nucleic Acid [2] is 3.8 °C. Besides, the 50% inhibitory concentration (IC50) on Nucleic Acid [3] was found to be 1.37 µM.

As to `CN1CCN(c2ccc3nc(-c4ccc(OCc5cn(C[C@H]6O[C@@H](O[C@@H]7[C@@H](O)[C@H](N)C[C@H](N)[C@H]7O[C@H]7O[C@H](CN)[C@@H](O)[C@H](O)[C@H]7N)[C@H](O)[C@@H]6O[C@H]6O[C@@H](CN)[C@@H](O)[C@H](O)[C@H]6N)nn5)cc4)[nH]c3c2)CC1`, the IC50 in experiment [4] turned out to be 0.768 µM; on Nucleic Acid [3], 0.272 µM. The same compound returned a DC50 on Nucleic Acid [1] of 0.033 µM. Besides, the ΔTm in the experiment on Nucleic Acid [2] came to 5.6 °C. The result with Nucleic Acid [5] was Active.

`CN1CCN(c2ccc3nc(-c4ccc(OCCn5cc(COCc6cn(C[C@H]7O[C@@H](O[C@@H]8[C@@H](O)[C@H](N)C[C@H](N)[C@H]8O[C@H]8O[C@H](CN)[C@@H](O)[C@H](O)[C@H]8N)[C@H](O)[C@@H]7O[C@H]7O[C@@H](CN)[C@@H](O)[C@H](O)[C@H]7N)nn6)nn5)cc4)[nH]c3c2)CC1`: on Nucleic Acid [1], the DC50 amounted to 0.078 µM. Further, the ΔTm in the experiment on Nucleic Acid [2] amounted to 3 °C. In addition, on Nucleic Acid [3], the IC50 was found to be 1.28 µM.

Consider `CN1CCN(c2ccc3nc(-c4ccc(OCCn5cc(CCCCCCc6cn(C[C@H]7O[C@@H](O[C@@H]8[C@@H](O)[C@H](N)C[C@H](N)[C@H]8O[C@H]8O[C@H](CN)[C@@H](O)[C@H](O)[C@H]8N)[C@H](O)[C@@H]7O[C@H]7O[C@@H](CN)[C@@H](O)[C@H](O)[C@H]7N)nn6)nn5)cc4)[nH]c3c2)CC1`, for which the DC50 at Nucleic Acid [1] is 0.081 µM. Also, the ΔTm in the experiment on Nucleic Acid [2] turned out to be 5.4 °C. This compound also had an IC50 at Nucleic Acid [3] of 0.949 µM.

Regarding `CN1CCN(c2ccc3nc(-c4ccc(OCCn5cc(-c6ccc(-c7cn(C[C@H]8O[C@@H](O[C@@H]9[C@@H](O)[C@H](N)C[C@H](N)[C@H]9O[C@H]9O[C@H](CN)[C@@H](O)[C@H](O)[C@H]9N)[C@H](O)[C@@H]8O[C@H]8O[C@@H](CN)[C@@H](O)[C@H](O)[C@H]8N)nn7)cc6)nn5)cc4)[nH]c3c2)CC1`, on Nucleic Acid [1], the DC50 amounted to 0.18 µM. For the same compound, in the experiment on Nucleic Acid [2], the ΔTm was found to be 3 °C. The compound further gave an IC50 at Nucleic Acid [3] of 0.379 µM.

With `NC[C@@H]1O[C@H](O[C@H]2[C@@H](O)[C@H](O[C@@H]3[C@@H](O)[C@H](N)C[C@H](N)[C@H]3O[C@H]3O[C@H](CN)[C@@H](O)[C@H](O)[C@H]3N)O[C@@H]2CO)[C@H](N)[C@@H](O)[C@@H]1O` [FRAMYCETIN], in the experiment on Nucleic Acid [2], the ΔTm is 2 °C. This compound also displayed an IC50 at Nucleic Acid [3] of 1.47 µM.

In turn, `CN1CCN(c2ccc3nc(-c4ccc(OCc5cn(Cn6cc(CCCCc7cn(C[C@H]8O[C@@H](O[C@@H]9[C@@H](O)[C@H](N)C[C@H](N)[C@H]9O[C@H]9O[C@H](CN)[C@@H](O)[C@H](O)[C@H]9N)[C@H](O)[C@@H]8O[C@H]8O[C@@H](CN)[C@@H](O)[C@H](O)[C@H]8N)nn7)nn6)nn5)cc4)[nH]c3c2)CC1` showed a DC50 on Nucleic Acid [1] of 0.184 µM. For the same compound, the ΔTm in the experiment on Nucleic Acid [2] was found to be 2.5 °C. On Nucleic Acid [3], this compound registered an IC50 of 0.411 µM.

The term ΔTm denotes the shift of the melting midpoint relative to a reference. A word on the IC50: it is the midpoint of a concentration-inhibition curve. A lower IC50 goes with greater potency in that assay.

Values taken from ChEMBL document CHEMBL2429818, “Recognition of HIV-TAR RNA using neomycin-benzimidazole conjugates” (Bioorg Med Chem Lett, 2013).
